ChEMBL document CHEMBL1138201, “Development and characterization of biphenylsulfonamides as novel inhibitors of bone resorption” (J Med Chem, 2006)
Active and inactive are the calls of the source. The calls are words filed in the database; no cut-off is given here.

Key:
J774 = experiment: Inhibition of mouse J774 cell survival by alamar blue viability assay; assay type: functional, cell-based
How it was run: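 J774 cells were seeded at 10⁴ per well in […] with 10% FCS and penicillin/streptomycin and grown overnight. Compounds were then added for 48 h. Alamar Blue was added for a further 3 h and viability was read as fluorescence (ex 530, em 590 nm). There were at least three independent experiments, n = 5 each, and IC₅₀ was fitted.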

Homo sapiens [1] = species on record: Homo sapiens; experiment: Inhibition of TNF-alpha-activated NF-kappaB
Homo sapiens [2] = species on record: Homo sapiens; experiment: Inhibition of RANKL-activated NF-kappaB
Osteoclast [3] = experiment: Inhibition of mouse osteoclast survival; assay type: functional, cell-based
How it was run: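 Mouse bone marrow from femora and tibiae was grown 3 days with 100 ng/mL M-CSF. Adherent cells were seeded on dentine slices (4 × 10⁴ cells/mL) with 100 ng/mL RANKL and 25 ng/mL M-CSF for 7 days. Compounds were present for 72 h from day 4. TRAcP-positive cells with ≥3 nuclei were counted as % of vehicle. Three experiments, n = 5 each.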

Mus musculus = experiment: Inhibition of ovariectomy-induced bone loss in C57/BL6 mouse at 5 mg/kg/day, ip; assay type: functional, organism-based
How it was run: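 Nine-week-old female C57/BL6 mice were ovariectomized or sham-operated. Starting 2 days after surgery, they received 5 (mg/kg)/day intraperitoneally in corn oil for 21 days; controls received oil alone. The study ended on day 23. Bone at the right tibial metaphysis was measured by µCT at 5 µm resolution over 200 slices distal to the growth plate. Results are % change from sham, ±SEM, n = 6.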

Osteoclast [4] = experiment: Apoptosis of osteoclast at 5 to 20 uM; assay type: functional, cell-based; conditions: Homo sapiens
Macrophage = experiment: Apoptosis of macrophage at 5 to 20 uM; assay type: functional, cell-based; conditions: Homo sapiens
Osteoblast = experiment: Effect on apoptosis of osteoblast; assay type: functional, cell-based; conditions: Homo sapiens
Hepatocyte = experiment: Effect on apoptosis of hepatocyte; assay type: functional, cell-based; conditions: Homo sapiens

Row | Structure (SMILES) | IC50 (J774) | further results
1 | O=S(=O)(NCCCCCO)c1ccc(-c2ccc(Cl)cc2Cl)cc1 | 2.5 µM | –
2 | O=S(=O)(NCCCCCO)c1ccc(-c2ccc(C(F)(F)F)cc2C(F)(F)F)cc1 | 2 µM | –
3 | O=S(=O)(NCCCCO)c1ccc(-c2ccccc2C(F)(F)F)cc1 | 6 µM | –
4 | O=S(=O)(NCCCCCO)c1ccc(-c2ccccc2)cc1 | 18 µM | –
5 | O=S(=O)(NCCCCCO)c1ccc(-c2ccc(F)cc2F)cc1 | 4.5 µM | –
6 | O=S(=O)(NCCCCO)c1ccccc1-c1ccc(F)cc1 | > 50 µM | –
7 | O=S(=O)(NCCCCO)c1ccc(-c2ccccc2I)cc1 | 5.5 µM | –
8 | O=S(=O)(NCCCCO)c1ccc(-c2ccccc2)cc1 | 18 µM | Activity (Homo sapiens [1]): Active; Activity (Homo sapiens [2]): Active; IC50 (Osteoclast [3]): 8 µM
9 | O=[N+]([O-])c1cccc(-c2ccc(S(=O)(=O)NCCCCO)cc2)c1 | 33 µM | –
10 | O=S(=O)(NCCCCCO)c1ccc(-c2ccc(F)c(F)c2)cc1 | 16 µM | –
11 | CC(=O)c1ccc(-c2ccc(S(=O)(=O)NCCCCCO)cc2)cc1 | 11 µM | –
12 | O=S(=O)(NCCCCO)c1ccc(-c2ccc(Br)cc2)cc1 | 8 µM | –
13 | O=S(=O)(NCCCCCO)c1ccc(-c2ccc(Br)cc2)cc1 | 9 µM | –
14 | Cc1cc(S(=O)(=O)NCCCCO)ccc1-c1ccc(F)cc1F | 0.8 µM | Activity (Homo sapiens [1]): Active; Activity (Homo sapiens [2]): Active; IC50 (Osteoclast [3]): 0.15 µM; Activity (Mus musculus): Active
15 | O=S(=O)(NCCCCO)c1cccc(-c2ccc(C(F)(F)F)cc2)c1 | > 50 µM | –
16 | O=S(=O)(NCCCCO)c1ccc(-c2ccc(F)cc2F)c(C(F)(F)F)c1 | 0.7 µM | –
17 | O=S(=O)(NCCCCO)c1ccc(-c2ccccc2)cc1C(F)(F)F | 4.5 µM | –
18 | Cc1cc(S(=O)(=O)NCCCCO)ccc1-c1ccc(F)cc1 | 2.5 µM | –
19 | O=S(=O)(NCCCCCO)c1ccc(-c2ccc(-c3ccccc3)cc2)cc1 | 33 µM | –
20 | N#Cc1ccc(-c2ccc(S(=O)(=O)NCCCCCO)cc2)cc1 | 12 µM | –

Row | Structure (SMILES) | IC50 (J774) | further results
21 | Cc1cccc(-c2ccc(S(=O)(=O)NCCCCO)cc2)c1 | 28 µM | –
22 | COc1ccccc1-c1ccc(S(=O)(=O)NCCCCCO)cc1 | 31 µM | –
23 | O=S(=O)(NCCCCO)c1ccc(-c2ccc(Br)cc2F)cc1 | 3 µM | –
24 | CN(C)c1ccc(-c2ccc(S(=O)(=O)NCCCCCO)cc2)cc1 | 32 µM | –
25 | COc1cc(S(=O)(=O)NCCCCCO)ccc1-c1ccc(F)cc1F | 33 µM | –
26 | O=C(O)c1ccc(-c2ccc(S(=O)(=O)NCCCCCO)cc2)cc1 | 33 µM | –
27 | O=[N+]([O-])c1ccccc1-c1ccc(S(=O)(=O)NCCCCO)cc1 | 2 µM | –
28 | CSc1ccc(-c2ccc(S(=O)(=O)NCCCCO)cc2)cc1 | 35 µM | –
29 | O=C(OCCCCO)c1ccc(-c2ccccc2)cc1 | – | Activity (Homo sapiens [1]): Active; Activity (Homo sapiens [2]): Active; IC50 (Osteoclast [3]): 9 µM; Activity (Osteoclast [4]): Active; Activity (Macrophage): Active; IC50 (Osteoblast): > 100 µM; IC50 (Hepatocyte): > 200 µM
30 | Nc1ccccc1-c1ccc(S(=O)(=O)NCCCCO)cc1 | 24 µM | –
31 | O=S(=O)(NCCCCCCO)c1ccc(-c2ccccc2)cc1 | 13 µM | –
32 | O=S(=O)(NCCCCO)c1ccc(-c2ccc(C(F)(F)F)cc2)cc1F | 5 µM | –
33 | O=S(=O)(NCCCCO)c1ccc(-c2ccc(OC(F)(F)F)cc2)cc1 | 8 µM | –
34 | O=S(=O)(NCCCO)c1ccc(-c2ccccc2)cc1 | > 50 µM | –
35 | O=S(=O)(NCCCCO)c1ccc(-c2ccc(C(F)(F)F)cc2)c(F)c1 | 5.5 µM | –
36 | O=S(=O)(NCCCCCO)c1ccc(-c2ccc(O)cc2)cc1 | 21 µM | –
37 | O=S(=O)(NCCCCO)c1ccc(-c2ccc(F)cc2)cc1 | 8 µM | –
38 | O=S(=O)(NCCCCO)c1ccc(-c2ccc(C(F)(F)F)cc2)cc1 | 5 µM | –
39 | Cc1ccc(-c2ccc(S(=O)(=O)NCCCCCO)cc2)cc1 | 13 µM | –
